Our source for the Activity values is ChEMBL document CHEMBL3102843, “Synthesis and antifungal activity of substituted 2,4,6-pyrimidinetrione carbaldehyde hydrazones” (Bioorg Med Chem, 2014).

Activity calls are given as the source filed them. No cut-off for these calls is given here.

In one test the test system is Candida albicans. Kind of test: Antifungal activity against Candida albicans ATCC 10231 at 125 ug/ml after 48 to 72 hrs by broth microdilution method. The class given is functional, organism-based. Summed up:
(§1)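 Broth microdilution per NCCLS. Inocula come from 5–7 colonies on YM agar, suspended in sterile water and adjusted to 0.5 McFarland at 530 nm (stock 1×10⁶–5×10⁶ cells/mL), then diluted 1:50 in HEPES-buffered RPMI 1640. Compounds in DMSO (final ≤1%) are added as a 10-fold dilution into the suspension. Plates run 48–72 h at 35 °C, humid. Growth is scored visually; the endpoint is ≥80% reduction versus drug-free wells.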
A general note: Broth dilution looks for growth in wells or tubes with falling amounts of substance.

The test system of a further test is Nakaseomyces glabratus. Kind of test: Antifungal activity against Candida glabrata ATCC 48435 at 125 ug/ml after 48 to 72 hrs by broth microdilution method. It is filed as functional, organism-based. Summed up: as §1

On to `CN1C(=O)C(C(=O)c2ccc(O)cc2)C(=O)N(C)C1=O`, for which the outcome in the test with Candida albicans and in the test with Nakaseomyces glabratus was inactive.

On to `CN1C(=O)NC(=O)C(C(=O)c2ccccc2)C1=O` (centres undefined), for which the result with Candida albicans and in the test with Nakaseomyces glabratus was inactive.

With `O=C1NC(=O)C(Cc2ccc3ccccc3c2)C(=O)N1`, the result with Candida albicans and in the test on Nakaseomyces glabratus was inactive.

As to `O=C1NC(=O)C(Cc2ccc(O)cc2)C(=O)N1`, the outcome in the test on Candida albicans and with Nakaseomyces glabratus was inactive.

On to `CC(C)C1C(=O)NC(=O)N(c2ccccc2)C1=O` (centres undefined), for which the result in the test on Candida albicans and in the test with Nakaseomyces glabratus was inactive.

As for `CN1C(=O)C(C(=O)c2ccccc2)C(=O)N(C)C1=O`, the outcome in the test with Candida albicans and with Nakaseomyces glabratus was inactive.

Regarding `CCCCN1C(=O)NC(=O)C(C(=O)c2ccc(O)cc2)C1=O` (centres undefined), the outcome in the test on Candida albicans and in the test on Nakaseomyces glabratus was inactive.

Consider `CN1C(=O)C(C(=O)c2cc([N+](=O)[O-])cc([N+](=O)[O-])c2)C(=O)N(C)C1=O`, for which the outcome in the test with Candida albicans and in the test with Nakaseomyces glabratus was inactive.

Turning to `O=C1NC(=O)C(C(=O)c2cccc([N+](=O)[O-])c2)C(=O)N1`, the result in the test on Candida albicans and in the test with Nakaseomyces glabratus was inactive.

For the compound `O=C1NC(=O)C(CC2CCC(O)CC2)C(=O)N1` (centres undefined), the outcome with Candida albicans and in the test on Nakaseomyces glabratus was inactive.

With `CN1C(=O)C(CCCc2ccccc2)C(=O)N(C)C1=O`, the result with Candida albicans and in the test on Nakaseomyces glabratus was inactive.

For `CN1C(=O)C(C(=O)c2cccc([N+](=O)[O-])c2)C(=O)N(C)C1=O`, the outcome with Candida albicans and in the test with Nakaseomyces glabratus was inactive.

On to `O=C1NC(=O)C(C2CCCCC2)C(=O)N1`, for which the result in the test with Candida albicans and with Nakaseomyces glabratus was inactive.

Consider `CCCCN1C(=O)NC(=O)C(C(=O)c2ccc(OC)cc2)C1=O` (centres undefined), for which the outcome in the test with Candida albicans and in the test on Nakaseomyces glabratus was inactive.

For the compound `O=C1NC(=O)C(C(=O)c2ccc(O)cc2)C(=O)N1`, the result in the test on Candida albicans and with Nakaseomyces glabratus was inactive.

With `CN1C(=O)NC(=O)C(C=O)C1=O` (centres undefined), the outcome in the test with Candida albicans and in the test on Nakaseomyces glabratus was inactive.

As to `CN1C(=O)C(C(=O)c2ccc([N+](=O)[O-])cc2)C(=O)N(C)C1=O`, the result with Candida albicans and in the test on Nakaseomyces glabratus was inactive.

`O=CC1C(=O)NC(=O)NC1=O`: the result with Candida albicans and in the test with Nakaseomyces glabratus was inactive.

On to `CCCCCCCC1C(=O)NC(=O)NC1=O`, for which the result in the test on Candida albicans and in the test on Nakaseomyces glabratus was inactive.

On to `COc1ccc(C(=O)C2C(=O)NC(=O)NC2=O)cc1`, for which the result in the test with Candida albicans and with Nakaseomyces glabratus was inactive.

For `O=C1NC(=O)N(c2ccccc2)C(=O)C1CC1CCC(O)CC1` (centres undefined), the outcome in the test with Candida albicans and in the test on Nakaseomyces glabratus was inactive.

Regarding `CC(=O)C1C(=O)NC(=O)NC1=O`, the result in the test on Candida albicans and in the test on Nakaseomyces glabratus was inactive.

Consider `CN(C)c1ccc(CC2(CCCc3ccccc3)C(=O)NC(=O)NC2=O)cc1`, for which the outcome in the test on Candida albicans and in the test on Nakaseomyces glabratus was inactive.

Take `O=C1NC(=O)C(CCCc2ccccc2)C(=O)N1`: the result in the test with Candida albicans and with Nakaseomyces glabratus was inactive.

Consider `O=C1NC(=O)C(C(=O)c2cc([N+](=O)[O-])cc([N+](=O)[O-])c2)C(=O)N1`, for which the outcome in the test with Candida albicans and with Nakaseomyces glabratus was inactive.

With `CN(C)c1ccc(CC2(Cc3ccc(N(C)C)cc3)C(=O)NC(=O)NC2=O)cc1`, the result in the test on Candida albicans and with Nakaseomyces glabratus was inactive.

In the case of `O=C1NC(=O)C(C(=O)c2ccc([N+](=O)[O-])cc2)C(=O)N1`, the result with Candida albicans and with Nakaseomyces glabratus was inactive.
